Laboratory results: PMC11920041 (NPJ Parkinson's Disease, 2025)
Like-named read-outs stand apart in the source and are kept apart here. Values belong to the compound of their own block, whether it stands above or below them.

What was measured:
[1] = test system: small intestinal bacterial overgrowth (SIBO); details: eradication of SIBO in patients with PD; cited from earlier work
[2] = cited from earlier work
AADC = details: cited from earlier work
[3] = mice; cited from earlier work
tyrDC = details: cited from earlier work
[4] = concomitant use in patients with PD; cited from earlier work
[5] = format: in vivo; details: human, plasma, oral, median [interquartile range]; for AUC: up to 3 h
In short: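 Fasting ≥12 h after last meal, dosing from 9:00 a.m.; PD patients on oral levodopa, diagnosed by UK Brain Bank criteria; no concomitant magnesium oxide or prokinetics. Blood via indwelling catheter before and 15–180 min after dose; centrifuged 1000 g, 10 min, 4 °C; plasma stored −80 °C; HPLC-ECD. Cmax and Tmax taken from the curve; AUC to 3 h by linear trapezoidal rule.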

[6] = administered in combination with carbidopa; cited from earlier work
[7] = female, female patients, n = 12

SMILES: CO[C@H]1/C=C/O[C@@]2(C)Oc3c(C)c(O)c4c(O)c(c5c(nc6cc(C)ccn65)c4c3C2=O)NC(=O)/C(C)=C\C=C\[C@H](C)[C@H](O)[C@@H](C)[C@@H](O)[C@@H](C)[C@H](OC(C)=O)[C@@H]1C [rifaximin]
effect on motor fluctuations [1]: improves motor fluctuations

SMILES: [O]=[Mg] [magnesium oxide]
effect of concomitant use on bioavailability of levodopa [2]: may reduce

SMILES: N[C@@](CF)(Cc1ccc(O)cc1)C(=O)O [AFMT, (S)-α-fluoromethyltyrosine]
effect on AADC (AADC): without affecting AADC | effect of concomitant use on levodopa Cmax [3]: increased | inhibition of tyrDC-mediated levodopa decarboxylation (tyrDC): selective inhibitor

SMILES: COc1ccc2nc([S@@+]([O-])Cc3ncc(C)c(OC)c3C)[nH]c2c1 [esomeprazole]
effect on levels of carbidopa in the plasma [4]: without affecting | effect on levels of levodopa in the plasma [4]: reduced

AUC [5, 7]: 12.7 µM·h | Cmax [5, 7]: 10.4 µM | Tmax ([5]; low levodopa Cmax group (< 9 μmol/L), n = 11): 45 min | AUC ([5]; male, male patients, n = 9): 6.95 µM·h | Cmax ([5]; male, male patients, n = 9): 4.88 µM | Tmax ([5]; male, male patients, n = 9): 45 min
SMILES: N[C@@H](Cc1ccc(O)c(O)c1)C(=O)O [levodopa]
half-life [6]: approximately 90 min
